# Test results from ChEMBL document CHEMBL3120071, “Biologically active eremophilane-type sesquiterpenes from Camarops sp., an endophytic fungus isolated from Alibertia macrophylla” (J Nat Prod, 2014).
# Test system: not listed separately
# Assay: Cytotoxicity against human neutrophils assessed as cell viability at 10 uM by trypan blue exclusion assay
# Format: functional
# Settings: Neutrophil, read-out: Activity
# Method in brief: (§1)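 Human neutrophil viability was assessed by trypan blue exclusion after compound exposure at up to 100 μM for up to 60 min, including 10 μM, the concentration used in the respiratory burst studies.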
row,SMILES,viability at 10 µM [%]
1,CCC(C)CC(C)CC(O)(CO)C(=O)O[C@@H]1CC[C@H](C)[C@@]2(C)C=C([C@@H](C)CO)C(=O)C=C12 (stereo not given in full),> 98
2,CCC(C)CC(C)CC(O)(CO)C(=O)O[C@@H]1CC[C@H](C)[C@@]2(C)C=C([C@H](C)CO)C(=O)C=C12 (stereo not given in full),> 98
3,C=C(CO)[C@@]12O[C@@H]1[C@@]1(C)C(=CC2=O)[C@H](OC(=O)C(C)CC(C)CC(C)CC)CC[C@@H]1C (stereo not given in full) [XYLARENONE C],> 98
4,C=C(CO)[C@@]12O[C@@H]1[C@@]1(C)C(=CC2=O)[C@H](OC(=O)C(O)(CO)CC(C)CC(C)CC)CC[C@@H]1C (stereo not given in full) [XYLARENONE D],> 98

# Test system: not listed separately
# Assay: (§2) Antioxidant activity in human neutrophils assessed as inhibition of oxidative burst-induced ROS production by chemiluminescence assay
# Format: functional, cell-based
# Settings: Neutrophil
# Method in brief: (§3)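 Human neutrophils were isolated and the respiratory burst was stimulated. Total ROS were measured by luminol-enhanced chemiluminescence (LumCL). DMSO replaced compound in the blanks, taken as 100%. Quercetin and apocynin served as positive controls, and IC50 was taken from concentration–response data.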
row,SMILES,IC50 [µM]
1,COc1cc(C(C)=O)ccc1O [APOCYNIN],3.9
2,O=c1c(O)c(-c2ccc(O)c(O)c2)oc2cc(O)cc(O)c12 [QUERCETIN],4.86
3,C=C(CO)[C@@]12O[C@@H]1[C@@]1(C)C(=CC2=O)[C@H](OC(=O)C(O)(CO)CC(C)CC(C)CC)CC[C@@H]1C (stereo not given in full) [XYLARENONE D],5.73

# The remaining lines, values ahead:
row,IC50 [µM],SMILES
1,4.17,CCC(C)CC(C)CC(O)(CO)C(=O)O[C@@H]1CC[C@H](C)[C@@]2(C)C=C([C@@H](C)CO)C(=O)C=C12 (stereo not given in full)
2,5.9,CCC(C)CC(C)CC(O)(CO)C(=O)O[C@@H]1CC[C@H](C)[C@@]2(C)C=C([C@H](C)CO)C(=O)C=C12 (stereo not given in full)
3,6.13,C=C(CO)[C@@]12O[C@@H]1[C@@]1(C)C(=CC2=O)[C@H](OC(=O)C(C)CC(C)CC(C)CC)CC[C@@H]1C (stereo not given in full) [XYLARENONE C]

# Test system: Neutrophil
# Assay: as §2
# Format: functional, cell-based
# Settings: not given
# Method in brief: as §3
row,SMILES,Activity
1,CCC(C)CC(C)CC(O)(CO)C(=O)O[C@@H]1CC[C@H](C)[C@@]2(C)C=C([C@@H](C)CO)C(=O)C=C12 (stereo not given in full),Dose-dependent effect
2,CCC(C)CC(C)CC(O)(CO)C(=O)O[C@@H]1CC[C@H](C)[C@@]2(C)C=C([C@H](C)CO)C(=O)C=C12 (stereo not given in full),Dose-dependent effect
3,C=C(CO)[C@@]12O[C@@H]1[C@@]1(C)C(=CC2=O)[C@H](OC(=O)C(C)CC(C)CC(C)CC)CC[C@@H]1C (stereo not given in full) [XYLARENONE C],Dose-dependent effect
4,C=C(CO)[C@@]12O[C@@H]1[C@@]1(C)C(=CC2=O)[C@H](OC(=O)C(O)(CO)CC(C)CC(C)CC)CC[C@@H]1C (stereo not given in full) [XYLARENONE D],Dose-dependent effect

# Test system: not listed separately
# Assay: Antioxidant activity […] assessed as xanthine/xanthine oxidase-induced ROS scavenging activity by WST-1 assay
# Format: functional
# Settings: not given
# Method in brief: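 Superoxide was generated by xanthine/xanthine oxidase and detected as reduction of the tetrazolium salt WST-1 to a soluble formazan (modified Tan and Berridge method). Quercetin was the positive control.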
row,SMILES,IC50 [µM]
1,CCC(C)CC(C)CC(O)(CO)C(=O)O[C@@H]1CC[C@H](C)[C@@]2(C)C=C([C@@H](C)CO)C(=O)C=C12 (stereo not given in full),> 100
2,CCC(C)CC(C)CC(O)(CO)C(=O)O[C@@H]1CC[C@H](C)[C@@]2(C)C=C([C@H](C)CO)C(=O)C=C12 (stereo not given in full),> 100
3,C=C(CO)[C@@]12O[C@@H]1[C@@]1(C)C(=CC2=O)[C@H](OC(=O)C(C)CC(C)CC(C)CC)CC[C@@H]1C (stereo not given in full) [XYLARENONE C],> 100
4,C=C(CO)[C@@]12O[C@@H]1[C@@]1(C)C(=CC2=O)[C@H](OC(=O)C(O)(CO)CC(C)CC(C)CC)CC[C@@H]1C (stereo not given in full) [XYLARENONE D],> 100

# Biological target: T1, Myeloperoxidase (Homo sapiens, UniProt P05164)
# T1 sequence (P05164 whole entry): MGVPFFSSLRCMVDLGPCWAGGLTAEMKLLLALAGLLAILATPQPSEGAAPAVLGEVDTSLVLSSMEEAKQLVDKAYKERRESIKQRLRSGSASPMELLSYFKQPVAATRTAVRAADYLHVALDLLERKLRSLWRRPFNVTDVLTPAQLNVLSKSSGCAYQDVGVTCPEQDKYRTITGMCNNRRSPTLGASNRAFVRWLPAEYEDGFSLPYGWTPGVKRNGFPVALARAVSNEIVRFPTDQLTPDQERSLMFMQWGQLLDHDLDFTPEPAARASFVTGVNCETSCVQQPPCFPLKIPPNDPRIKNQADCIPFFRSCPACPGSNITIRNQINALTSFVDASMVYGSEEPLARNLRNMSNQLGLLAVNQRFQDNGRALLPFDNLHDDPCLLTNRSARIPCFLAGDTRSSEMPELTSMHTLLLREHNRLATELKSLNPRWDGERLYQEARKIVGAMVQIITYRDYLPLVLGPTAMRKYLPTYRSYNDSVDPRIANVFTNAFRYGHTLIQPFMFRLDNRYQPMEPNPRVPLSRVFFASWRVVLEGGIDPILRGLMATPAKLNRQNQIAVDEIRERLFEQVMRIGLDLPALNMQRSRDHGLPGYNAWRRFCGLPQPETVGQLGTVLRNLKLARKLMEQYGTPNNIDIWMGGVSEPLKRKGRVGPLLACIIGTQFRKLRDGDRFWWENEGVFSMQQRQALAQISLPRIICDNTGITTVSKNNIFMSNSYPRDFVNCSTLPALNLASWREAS
# Assay: Inhibition of myeloperoxidase (unknown origin) using HOCl/taurine as substrate assessed as inhibition of taurine chloramine production by spectrophotometry
# Format: single protein
# Settings: not given
# Method in brief: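 MPO, quantified by absorbance at 430 nm (ε = 89 000 mol−1 cm−1 per heme), chlorinating activity was measured. The HOCl produced reacts with taurine to give taurine chloramine, which oxidizes TMB to a blue product read at 655 nm. 5-Fluorotryptamine was the positive control.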
row,IC50 [µM],SMILES
1,> 100,CCC(C)CC(C)CC(O)(CO)C(=O)O[C@@H]1CC[C@H](C)[C@@]2(C)C=C([C@@H](C)CO)C(=O)C=C12 (stereo not given in full)
2,> 100,CCC(C)CC(C)CC(O)(CO)C(=O)O[C@@H]1CC[C@H](C)[C@@]2(C)C=C([C@H](C)CO)C(=O)C=C12 (stereo not given in full)
3,> 100,C=C(CO)[C@@]12O[C@@H]1[C@@]1(C)C(=CC2=O)[C@H](OC(=O)C(C)CC(C)CC(C)CC)CC[C@@H]1C (stereo not given in full) [XYLARENONE C]

row,SMILES,IC50 [µM]
1,C=C(CO)[C@@]12O[C@@H]1[C@@]1(C)C(=CC2=O)[C@H](OC(=O)C(O)(CO)CC(C)CC(C)CC)CC[C@@H]1C (stereo not given in full) [XYLARENONE D],> 100

# Test system: not listed separately
# Assay: Antioxidant activity […] assessed as […] HOCl scavenging activity by spectrophotometry
# Format: functional
# Settings: not given
# Method in brief: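 Cell-free HOCl scavenging. HOCl was made by diluting commercial bleach and quantified at 292 nm (ε = 350 mol−1 cm−1). It reacts with taurine to give taurine chloramine, which oxidizes TMB. Absorbance was read at 655 nm, with quercetin as the positive control.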
row,IC50 [µM],SMILES
1,> 100,CCC(C)CC(C)CC(O)(CO)C(=O)O[C@@H]1CC[C@H](C)[C@@]2(C)C=C([C@@H](C)CO)C(=O)C=C12 (stereo not given in full)
2,> 100,CCC(C)CC(C)CC(O)(CO)C(=O)O[C@@H]1CC[C@H](C)[C@@]2(C)C=C([C@H](C)CO)C(=O)C=C12 (stereo not given in full)
3,> 100,C=C(CO)[C@@]12O[C@@H]1[C@@]1(C)C(=CC2=O)[C@H](OC(=O)C(C)CC(C)CC(C)CC)CC[C@@H]1C (stereo not given in full) [XYLARENONE C]

row,SMILES,IC50 [µM]
1,C=C(CO)[C@@]12O[C@@H]1[C@@]1(C)C(=CC2=O)[C@H](OC(=O)C(O)(CO)CC(C)CC(C)CC)CC[C@@H]1C (stereo not given in full) [XYLARENONE D],> 100

# Test system: not listed separately
# Assay: Cytotoxicity against human neutrophils at < 100 uM after 60 mins by trypan blue exclusion assay
# Format: cell-based
# Settings: neutrophil, 1 h
# Method in brief: as §1
row,SMILES,Activity
1,CCC(C)CC(C)CC(O)(CO)C(=O)O[C@@H]1CC[C@H](C)[C@@]2(C)C=C([C@@H](C)CO)C(=O)C=C12 (stereo not given in full),Non-toxic
2,CCC(C)CC(C)CC(O)(CO)C(=O)O[C@@H]1CC[C@H](C)[C@@]2(C)C=C([C@H](C)CO)C(=O)C=C12 (stereo not given in full),Non-toxic
3,C=C(CO)[C@@]12O[C@@H]1[C@@]1(C)C(=CC2=O)[C@H](OC(=O)C(C)CC(C)CC(C)CC)CC[C@@H]1C (stereo not given in full) [XYLARENONE C],Non-toxic
4,C=C(CO)[C@@]12O[C@@H]1[C@@]1(C)C(=CC2=O)[C@H](OC(=O)C(O)(CO)CC(C)CC(C)CC)CC[C@@H]1C (stereo not given in full) [XYLARENONE D],Non-toxic
